Only some compounds are listed: those with a hit (about 2.8% of all), similar ones and a draw of the others.
MC4R antag cAMP – MC4R antagonists of cAMP signaling, primary screen, cell-based, TR-FRET, antagonist arm of biased-ligand search. MC4R-expressing cells, MTII-stimulated cAMP, LANCE TR-FRET. inhibition, % at 6.5 µM. actives 0.48% (n = 360,000). AID 540295, 2011;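 active = inhibition above its plate's cutoff, the mean of tested wells on that plate plus 3 SD, cut at about 29% in these data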
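Assay system: U2OS-MC4R stable cell line; Also added: Melanotan II; Technique: Eu-cAMP/anti-cAMP TR-FRET, emission 671 nm; Times: 30-min compound, 1-h challenge, 1-h detection, room temperature.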
EBI2 block – EBI2 receptor antagonists, beta-arrestin recruitment, primary screen, cell-based, luminescence, 7a,25-OHC stimulation, uHTS. inhibition, % at 5 µM. 7a,25-OHC stimulated. G-protein coupled receptor 183 (Homo sapiens), P32249. actives 0.81% (n = 360,000); in the data active = inhibition above about 38%;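 also: enzyme fragment complementation signal reports receptor beta-arrestin coupling in cells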
HTR2A ag – mouse Htr2a agonists via beta-arrestin recruitment, primary screen, cell-based, luminescence. 5-hydroxytryptamine receptor 2A (Mus musculus), P35363. CHO-K1 mHTR2A beta-arrestin complementation; percent of 30 µM serotonin response. activation, % at 7.6 µM. actives 0.66% (n = 360,000);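 active = activation above a run cutoff, the mean activation of all tested compounds plus 3 SD, cut at about 14% in these data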
MC4R barr agon – MC4R agonists recruiting beta-arrestin, primary screen, cell-based, luminescence, agonist arm of biased-ligand search; U2OS MC4R beta-arrestin complementation; percent of melanotan II response, DMSO zero; activation, % at 8.9 µM; actives 0.98% (n = 360,000); AID 540308, 2011;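 active = activation above a per-plate cutoff, the mean activation of sample wells on that plate plus 3 SD, cut at about 8% in these data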
MC4R barr conf – MC4R beta-arrestin agonists, retest, confirmation, cell-based, luminescence, U2OS | shares compounds with MC4R barr agon | U2OS MC4R beta-arrestin recruitment; scaled DMSO 0%, Melanotan II 100% | activation, % at 8.9 µM | actives 31% (n = 2,400) | AID 602192, 2012;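 active = mean activation across replicates above the hit cutoff set in the earlier primary screen, cut at about 8% in these data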
MOR-DOR barr ag – agonists of MOR-DOR heterodimerization, counter-screen for MC4R biased agonist project, cell-based, luminescence | shares compounds with MC4R barr agon | U2OS PathHunter beta-arrestin, beta-gal luminescence; percent of deltorphin B response, DMSO zero | activation, % at 9.2 µM | actives 5.8% (n = 2,400) | AID 602194, 2012;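 active = mean activation across replicates exceeds the hit threshold derived in the earlier primary screen, cut at about 18% in these data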
Of the large screens only hits and unclear results are named; the others gave an inactive call (follow-up assays come after a bar, where shown).

Cc1ccc(C(=O)N/N=C/c2ccc(-c3cccc(Cl)c3)o2)cn1	none
COc1ccc(CNC(=O)COC(=O)c2cc3ccccc3cc2O)cc1OC	MC4R barr agon 14 | MC4R barr conf inactive | MOR-DOR barr ag inactive
CCCCCc1c2c(cc(O)c1C(=O)O)OC(=O)c1c(cc(OC)cc1C(=O)CCCC)O2	MC4R barr agon 11.4 | MC4R barr conf inactive | MOR-DOR barr ag inactive
Cc1cc(C(=O)COC(=O)CNC(=O)c2ccc(Cl)c(Cl)c2)c(C)n1Cc1ccco1	MC4R barr agon 11.7 | MC4R barr conf inactive | MOR-DOR barr ag inactive
COc1ccc2oc(-c3ccc(C)c(NC(=O)c4ccc(N5CCOCC5)c([N+](=O)[O-])c4)c3)nc2c1	MC4R barr agon 11 | MC4R barr conf inactive | MOR-DOR barr ag inactive
CCN(Cc1ccccc1)S(=O)(=O)c1ccc(S(=O)(=O)N(Cc2ccccn2)Cc2ccco2)cc1	MC4R barr agon 13 | MC4R barr conf inactive | MOR-DOR barr ag inactive
COc1ccccc1CNC(=O)C1CCC(CNS(=O)(=O)c2cccs2)CC1 (stereo not given)	none
